Measured values from ChEMBL document CHEMBL1671856, “Chemical target validation studies of aminopeptidase in malaria parasites using alpha-aminoalkylphosphonate and phosphonopeptide inhibitors” (Antimicrob Agents Chemother, 2008).

Legend:
[1] = biological target: T1, Leucine aminopeptidase (Plasmodium falciparum 3D7) (UniProt Q8IL11); assay: Inhibition of leucyl aminopeptidase activity in Plasmodium falciparum 3D7 at 0.1 uM using Leu-AMC as a substrate by spectrophotometer
T1 sequence (whole entry): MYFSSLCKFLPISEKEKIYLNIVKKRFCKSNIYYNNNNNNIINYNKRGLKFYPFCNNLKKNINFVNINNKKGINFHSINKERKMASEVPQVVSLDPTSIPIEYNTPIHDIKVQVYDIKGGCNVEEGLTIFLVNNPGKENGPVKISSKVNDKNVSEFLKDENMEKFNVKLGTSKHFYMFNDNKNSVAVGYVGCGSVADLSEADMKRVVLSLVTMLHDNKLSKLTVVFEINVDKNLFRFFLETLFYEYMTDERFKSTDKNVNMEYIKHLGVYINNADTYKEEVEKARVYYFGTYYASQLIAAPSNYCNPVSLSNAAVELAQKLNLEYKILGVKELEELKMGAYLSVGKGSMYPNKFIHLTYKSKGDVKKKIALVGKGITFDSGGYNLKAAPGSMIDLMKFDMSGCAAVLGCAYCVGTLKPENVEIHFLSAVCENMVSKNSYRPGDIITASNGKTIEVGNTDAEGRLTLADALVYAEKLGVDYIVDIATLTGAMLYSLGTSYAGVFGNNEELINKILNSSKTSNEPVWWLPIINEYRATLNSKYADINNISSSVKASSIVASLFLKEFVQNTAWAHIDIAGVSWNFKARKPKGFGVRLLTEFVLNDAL
Summary of the method: (§1)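 Cytosolic extract came from free parasites released from infected erythrocytes, then three freeze-thaw cycles and centrifugation at 12,000 x g, 4°C, 20 min. Extract (25 µg/ml final) was preincubated with 0.1 or 10 µM inhibitor in 50 mM Tris-Cl pH 8.0, with or without 1 mM CoCl2, for 15 min at 37°C. Leu-AMC or Ala-AMC (10 µM final) was added. AMC release was read over 30 min (ex 370/em 440 nm).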

Plasmodium falciparum [2] = assay: Inhibition of alanyl aminopeptidase activity in Plasmodium falciparum 3D7 at 10 uM using Ala-AMC as a substrate by spectrophotometer; summary of the method: as §1
[3] = biological target: T1, Leucine aminopeptidase (Plasmodium falciparum 3D7); assay: Inhibition of leucyl aminopeptidase activity in Plasmodium falciparum 3D7 harboring tPfAP-M17 gene at 0.1 uM using Leu-AMC as a substrate by spectrophotometer in presence of 1 mM CoCl2
Aminopeptidase N = biological target: T2, Aminopeptidase N (Sus scrofa, UniProt P15145); assay: Inhibition of pig kidney microsomal aminopeptidase N
T2 sequence (P15145 whole entry): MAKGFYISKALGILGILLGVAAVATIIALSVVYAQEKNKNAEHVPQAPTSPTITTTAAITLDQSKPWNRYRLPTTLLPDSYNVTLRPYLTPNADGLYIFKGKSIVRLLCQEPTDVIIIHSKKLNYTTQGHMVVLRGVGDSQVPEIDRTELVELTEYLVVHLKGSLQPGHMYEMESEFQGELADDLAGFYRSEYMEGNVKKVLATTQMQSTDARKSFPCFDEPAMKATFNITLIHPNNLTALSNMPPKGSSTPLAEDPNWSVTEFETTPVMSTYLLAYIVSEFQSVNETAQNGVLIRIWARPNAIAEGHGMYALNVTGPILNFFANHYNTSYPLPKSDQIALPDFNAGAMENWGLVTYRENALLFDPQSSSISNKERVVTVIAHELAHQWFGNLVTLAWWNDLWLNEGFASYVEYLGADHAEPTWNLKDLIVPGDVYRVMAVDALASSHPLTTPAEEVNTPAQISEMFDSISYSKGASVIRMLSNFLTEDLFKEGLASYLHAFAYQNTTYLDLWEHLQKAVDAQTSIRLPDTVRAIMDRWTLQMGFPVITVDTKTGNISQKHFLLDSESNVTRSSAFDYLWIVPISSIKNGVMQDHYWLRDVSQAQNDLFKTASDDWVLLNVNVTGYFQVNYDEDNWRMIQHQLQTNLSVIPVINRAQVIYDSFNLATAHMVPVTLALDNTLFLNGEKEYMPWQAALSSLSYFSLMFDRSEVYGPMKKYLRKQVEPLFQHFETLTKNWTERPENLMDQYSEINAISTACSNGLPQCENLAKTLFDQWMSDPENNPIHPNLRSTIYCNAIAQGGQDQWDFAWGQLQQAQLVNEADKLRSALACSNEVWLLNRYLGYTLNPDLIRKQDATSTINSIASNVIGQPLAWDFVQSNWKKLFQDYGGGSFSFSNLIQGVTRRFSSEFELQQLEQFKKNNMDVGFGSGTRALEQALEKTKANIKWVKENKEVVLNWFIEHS

Plasmodium falciparum [4] = assay: Inhibition of alanyl aminopeptidase activity in Plasmodium falciparum 3D7 at 0.1 uM using Ala-AMC as a substrate by spectrophotometer; summary of the method: as §1
[5] = biological target: T1, Leucine aminopeptidase (Plasmodium falciparum 3D7); assay: Inhibition of leucyl aminopeptidase activity in Plasmodium falciparum 3D7 at 10 uM using Leu-AMC as a substrate by spectrophotometer in presence of 1 mM CoCl2
[6] = biological target: T1, Leucine aminopeptidase (Plasmodium falciparum 3D7); assay: Inhibition of leucyl aminopeptidase activity in Plasmodium falciparum 3D7 at 10 uM using Leu-AMC as a substrate by spectrophotometer; summary of the method: as §1
Plasmodium falciparum [7] = assay: Antimalarial activity against Plasmodium falciparum 3D7 infected in O-positive human erythrocytes after 72 hrs; format: functional, organism-based; conditions: 3D7, 72 h
Summary of the method: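 Asynchronous asexual blood-stage P. falciparum 3D7 were cultured in O+ erythrocytes and exposed to compounds for 72 h. Growth was read by the spectrophotometric parasite lactate dehydrogenase absorbance assay. IC50 values were determined graphically from dose-response curves.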

[8] = Inhibition of porcine kidney leucyl aminopeptidase; design: species or system Sus scrofa
[9] = biological target: T1, Leucine aminopeptidase (Plasmodium falciparum 3D7); assay: Inhibition of leucyl aminopeptidase activity in Plasmodium falciparum 3D7 at 0.1 uM using Leu-AMC as a substrate by spectrophotometer in presence of 1 mM CoCl2

SMILES	inhibition [1] [%]	inhibition at 10 µM (Plasmodium falciparum [2]) [%]	inhibition [3] [%]	Ki (Aminopeptidase N) [µM]	inhibition at 0.1 µM (Plasmodium falciparum [4]) [%]	inhibition [5] [%]	inhibition [6] [%]	IC50 (Plasmodium falciparum [7]) [µM]	Ki [8] [µM]	inhibition [9] [%]
NC(CCCC1CCCCC1)P(=O)(O)O (racemic)	17	95	34	41.6	15	91	95	14	9.57	51
NC(CCC1CCCCC1)P(=O)(O)O (racemic)	17	94	67	37.1	13	91	94	15	0.21	43
NC(CCCCc1ccccc1)P(=O)(O)O (racemic)	28	97	61	3.69	28	92	97	22	0.33	25
